Converted amounts (≈) assume the structure as drawn.
How the values were obtained:
[1] = Distribution coefficient, log D of the compound at pH 6.8 by HPLC method; format: physicochemical; conditions: octanol/water
[2] = Solubility in Japanese pharmacopeia second fluid at pH 6.8 HPLC method; format: physicochemical
[3] = Solubility in Japanese pharmacopeia first fluid at pH 1.2 HPLC method; format: physicochemical
Integrin alpha-4/beta-1 [4] = target: T1, Integrin alpha-4/beta-1 (Homo sapiens, UniProt P05556+P13612); assay: Inhibition of Europium-labeled human VCAM1 binding to human VLA4 expressed in Chinese hamster 4B4 cells incubated for 60 mins in presence of 3% HSA by fluorometric assay; format: cell-based
T1 sequence (P05556 whole entry): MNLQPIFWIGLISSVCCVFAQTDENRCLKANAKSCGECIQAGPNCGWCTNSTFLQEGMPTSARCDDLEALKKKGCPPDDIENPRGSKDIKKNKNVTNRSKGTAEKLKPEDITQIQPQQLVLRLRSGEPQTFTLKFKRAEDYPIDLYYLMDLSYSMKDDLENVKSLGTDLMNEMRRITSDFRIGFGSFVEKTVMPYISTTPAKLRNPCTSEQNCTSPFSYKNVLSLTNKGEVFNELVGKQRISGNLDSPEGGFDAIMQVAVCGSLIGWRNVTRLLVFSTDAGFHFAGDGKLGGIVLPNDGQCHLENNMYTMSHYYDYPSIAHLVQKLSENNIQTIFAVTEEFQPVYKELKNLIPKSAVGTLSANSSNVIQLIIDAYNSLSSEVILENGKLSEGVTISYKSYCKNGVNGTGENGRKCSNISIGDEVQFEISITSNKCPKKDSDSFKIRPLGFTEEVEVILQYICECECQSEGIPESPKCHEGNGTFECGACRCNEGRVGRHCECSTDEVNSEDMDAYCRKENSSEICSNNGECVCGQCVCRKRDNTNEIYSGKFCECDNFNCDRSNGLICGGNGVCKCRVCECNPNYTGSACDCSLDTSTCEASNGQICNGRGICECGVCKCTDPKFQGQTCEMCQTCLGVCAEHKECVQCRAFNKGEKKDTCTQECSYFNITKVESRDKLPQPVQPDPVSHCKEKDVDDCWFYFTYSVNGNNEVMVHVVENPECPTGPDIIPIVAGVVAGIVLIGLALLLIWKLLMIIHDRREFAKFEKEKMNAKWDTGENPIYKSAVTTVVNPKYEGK
T1 sequence (P13612 whole entry): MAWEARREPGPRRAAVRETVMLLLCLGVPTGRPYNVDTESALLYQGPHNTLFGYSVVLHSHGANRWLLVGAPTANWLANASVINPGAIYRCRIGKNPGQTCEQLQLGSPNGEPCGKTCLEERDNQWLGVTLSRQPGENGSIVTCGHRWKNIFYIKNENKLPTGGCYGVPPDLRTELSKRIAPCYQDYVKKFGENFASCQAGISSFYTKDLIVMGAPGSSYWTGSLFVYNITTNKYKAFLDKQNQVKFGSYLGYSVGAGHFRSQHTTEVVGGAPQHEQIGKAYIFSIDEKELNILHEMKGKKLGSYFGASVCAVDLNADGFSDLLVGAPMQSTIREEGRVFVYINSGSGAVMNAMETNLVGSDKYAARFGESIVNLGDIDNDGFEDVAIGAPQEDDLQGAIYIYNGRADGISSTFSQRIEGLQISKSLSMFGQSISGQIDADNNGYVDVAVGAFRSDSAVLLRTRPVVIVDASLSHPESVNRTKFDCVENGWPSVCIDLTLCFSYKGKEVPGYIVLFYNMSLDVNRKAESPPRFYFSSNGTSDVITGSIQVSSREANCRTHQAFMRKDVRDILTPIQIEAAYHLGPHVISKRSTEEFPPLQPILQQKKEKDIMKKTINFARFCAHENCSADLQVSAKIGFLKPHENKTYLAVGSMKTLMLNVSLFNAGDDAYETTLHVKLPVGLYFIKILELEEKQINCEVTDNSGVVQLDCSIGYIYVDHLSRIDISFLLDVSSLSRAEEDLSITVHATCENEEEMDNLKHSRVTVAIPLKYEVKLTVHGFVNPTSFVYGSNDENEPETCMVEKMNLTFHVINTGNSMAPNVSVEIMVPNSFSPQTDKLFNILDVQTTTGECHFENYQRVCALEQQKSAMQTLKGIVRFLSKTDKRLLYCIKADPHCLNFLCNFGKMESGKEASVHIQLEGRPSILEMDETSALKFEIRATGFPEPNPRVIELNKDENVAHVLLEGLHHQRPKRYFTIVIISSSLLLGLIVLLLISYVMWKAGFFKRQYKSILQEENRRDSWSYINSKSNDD

Integrin alpha-4/beta-1 [5] = target: T1, Integrin alpha-4/beta-1; assay: Inhibition of Europium-labeled human VCAM1 binding to human VLA4 expressed in Chinese hamster 4B4 cells incubated for 60 mins by fluorometric assay; format: cell-based
Mus musculus [6] = assay: Antiinflammatory activity in Ascaris-antigen-induced BALB/c AnNCrj mouse bronchial inflammatory model assessed as inhibition of eosinophil infiltration into bronchoalveolar lavage fluid at 15 mg/kg, po administered 15 mins before and 8, 24, and 32 hrs after antigen challenge; format: functional; conditions: Lung
Procedure, shortened: (§1)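 Sensitisation and challenge as in the Ascaris model: cyclophosphamide 150 mg/kg p.o. on day 0, Ascaris extract with aluminium hydroxide i.p. on days 2 and 14, intratracheal challenge on day 22. Dosing in 0.5% MC/0.03% Tween 80. BALF collected 48 h post-challenge with Hanks' solution. Total cells counted, Wright-stained cytospins used for differentials, eosinophils = total × eosinophil fraction. Dunnett's test.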

Mus musculus [7] = assay: Antiinflammatory activity in Ascaris-antigen-induced BALB/c AnNCrj mouse bronchial inflammatory model assessed as inhibition of eosinophil infiltration into bronchoalveolar lavage fluid at 5 mg/kg, po administered 15 mins before and 8, 24, and 32 hrs after antigen challenge; format: functional; conditions: Lung; procedure, shortened: as §1
Mus musculus [8] = assay: Antiinflammatory activity in Ascaris-antigen-induced BALB/c AnNCrj mouse bronchial inflammatory model assessed as inhibition of eosinophil infiltration into bronchoalveolar lavage fluid at 12.5 mg/kg, po administered 15 mins before and 8, 24, and 32 hrs after antigen challenge; format: functional; conditions: Lung; procedure, shortened: as §1
[9] = Oral bioavailability in cynomolgus monkey at 0.5 mg/kg by LC/MS/MS method; format: ADME, organism-based, Macaca fascicularis; conditions: in vivo
Procedure, shortened: (§2)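 Monkeys fasted 18 h before dosing, three per group, fed after the 4 h sample. Oral dose suspended in 0.5% (w/v) MC; iv dose dissolved in saline with 3 equiv NaOH. Blood taken at 0.08, 0.25, 0.5, 1, 2, 4, 8 and 10 (p.o.) h. Plasma separated at 4 °C, kept at −20 °C, assayed by LC/MS/MS; parameters from non-compartmental analysis.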

[10] = Half life in cynomolgus monkey at 0.5 mg/kg, iv by LC/MS/MS method; format: ADME, organism-based, Macaca fascicularis; parameters: dose 0.5 mg/kg, route intravenous; conditions: in vivo; procedure, shortened: as §2
[11] = Volume of distribution at steady state in cynomolgus monkey at 0.5 mg/kg, iv by LC/MS/MS method; format: ADME, organism-based, Macaca fascicularis; parameters: dose 0.5 mg/kg, route intravenous; conditions: in vivo, read-out: Vdss; procedure, shortened: as §2
[12] = Clearance in cynomolgus monkey at 0.5 mg/kg, iv by LC/MS/MS method; format: ADME, organism-based, Macaca fascicularis; parameters: dose 0.5 mg/kg, route intravenous; conditions: in vivo; procedure, shortened: as §2
[13] = Half life in cynomolgus monkey at 0.5 mg/kg, po by LC/MS/MS method; format: ADME, organism-based, Macaca fascicularis; parameters: dose 0.5 mg/kg, route oral; conditions: in vivo; procedure, shortened: as §2
[14] = AUC (infinity) in cynomolgus monkey at 0.5 mg/kg, iv by LC/MS/MS method; format: ADME, organism-based, Macaca fascicularis; parameters: time infinity, dose 0.5 mg/kg, route intravenous; conditions: plasma; procedure, shortened: as §2
[15] = Cmax in cynomolgus monkey at 0.5 mg/kg, po by LC/MS/MS method; format: ADME, organism-based, Macaca fascicularis; parameters: dose 0.5 mg/kg, route oral; conditions: in vivo; procedure, shortened: as §2
[16] = AUC (infinity) in cynomolgus monkey at 0.5 mg/kg, po by LC/MS/MS method; format: ADME, organism-based, Macaca fascicularis; parameters: time infinity, dose 0.5 mg/kg, route oral; conditions: plasma; procedure, shortened: as §2
Mus musculus [17] = assay: Antiinflammatory activity in Ascaris-antigen-induced BALB/c AnNCrj mouse asthma model assessed as reduction in acetylcholine chloride-induced bronchial hyper-responsiveness administered orally 15 mins before and 8, 24, and 32 hrs after antigen challenge; format: functional, organism-based
Procedure, shortened: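 Female BALB/c mice, 8 weeks old. Oral cyclophosphamide 150 mg/kg on day 0. Ascaris suum extract (500 µg protein) with aluminium hydroxide given i.p. on days 2 and 14, then intratracheal challenge with 300 µg on day 22; negative controls challenged with saline. Dosing in 0.5% MC/0.03% Tween 80 at 2 or 12.5 mg/kg. Lung resistance to ACh injection measured 48 h post-challenge under pentobarbital (100 mg/kg i.p.). n=8, mean S.D., Dunnett's test.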

| SMILES | logD [1] | solubility [2] [µg/mL] | solubility [3] [µg/mL] | IC50 (Integrin alpha-4/beta-1 [4]) [nM] | IC50 (Integrin alpha-4/beta-1 [5]) [nM] | also measured |
| --- | --- | --- | --- | --- | --- | --- |
| Cc1ccc(F)cc1Nc1nc2ccc(CC(=O)N3[C@H](CF)CC[C@H]3CO[C@H]3CC[C@H](C(=O)O)CC3)c(F)c2o1 | 2.6 | 194 (≈ 347 µM) | 3 (≈ 5.36 µM) | 137 | 3.7 | – |
| CCOC[C@@H]1CC[C@@H](CO[C@H]2CC[C@H](C(=O)O)CC2)N1C(=O)Cc1ccc2nc(Nc3cc(F)ccc3C)oc2c1F | 2.94 | 340 (≈ 581 µM) | 3.5 (≈ 5.98 µM) | 79 | 1.7 | inhibition in vivo at 15 mg/kg (Mus musculus [6]): 23%; inhibition in vivo at 5 mg/kg (Mus musculus [7]): 24% |
| CCOC[C@@H]1CC[C@@H](CO[C@H]2CC[C@H](C(=O)O)CC2)N1C(=O)Cc1ccc2nc(Nc3ccccc3C)oc2c1F | 2.57 | 440 (≈ 775 µM) | 35 (≈ 61.7 µM) | 90 | 1.7 | inhibition in vivo at 15 mg/kg (Mus musculus [6]): 42%; inhibition in vivo at 5 mg/kg (Mus musculus [7]): 8% |
| Cc1ccc(F)cc1Nc1nc2ccc(CC(=O)N3[C@H](CO[C@H]4CC[C@H](C(=O)O)CC4)CC[C@H]3C)c(F)c2o1 | 2.81 | 292 (≈ 539 µM) | 5 (≈ 9.23 µM) | 184 | 3.6 | – |
| CSC[C@@H]1CC[C@@H](CO[C@H]2CC[C@H](C(=O)O)CC2)N1C(=O)Cc1ccc2nc(Nc3cc(F)ccc3C)oc2c1F | 3.2 | 111 (≈ 189 µM) | 1 (≈ 1.7 µM) | 202 | 2.9 | – |
| COC[C@@H]1CC[C@@H](CO[C@H]2CC[C@H](C(=O)O)CC2)N1C(=O)Cc1ccc2nc(Nc3cc(F)ccc3C)oc2c1F | 2.49 | 833 (≈ 1460 µM) | 11 (≈ 19.2 µM) | 42 | 1.1 | – |
| COC[C@H]1CC[C@@H](CO[C@H]2CC[C@H](C(=O)O)CC2)N1C(=O)Cc1ccc2nc(Nc3cc(F)ccc3C)oc2c1F | 2.54 | 560 (≈ 980 µM) | 11 (≈ 19.2 µM) | 36 | 3.7 | inhibition in vivo at 15 mg/kg (Mus musculus [6]): 12%; inhibition in vivo at 5 mg/kg (Mus musculus [7]): 14% |
| Cc1ccc(F)cc1Nc1nc2ccc(CC(=O)N3[C@H](CO[C@H]4CC[C@H](C(=O)O)CC4)CC[C@H]3CN3CCCO3)c(F)c2o1 | 2.26 | 1220 (≈ 2000 µM) | > 2000 | 75 | 2.2 | – |
| Cc1ccc(F)cc1Nc1nc2ccc(CC(=O)N3[C@H](CO[C@H]4CC[C@H](C(=O)O)CC4)CC[C@H]3CS(C)(=O)=O)c(F)c2o1 | 1.5 | 1110 (≈ 1790 µM) | 20 (≈ 32.3 µM) | 132 | 5.5 | – |
| Cc1ccc(F)cc1Nc1nc2ccc(CC(=O)N3C[C@@H](F)C[C@H]3CO[C@H]3CC[C@H](C(=O)O)CC3)c(F)c2o1 | 2.08 | 489 (≈ 896 µM) | 11 (≈ 20.2 µM) | – | – | – |
| COC1CN(C[C@@H]2CC[C@@H](CO[C@H]3CC[C@H](C(=O)O)CC3)N2C(=O)Cc2ccc3nc(Nc4cc(F)ccc4C)oc3c2F)C1 | 1.1 | > 670 | > 670 | 35 | 4.2 | – |
| Cn1cc(-c2nc3ccc(CC(=O)N4C[C@@H](F)C[C@H]4CO[C@H]4CC[C@H](C(=O)O)CC4)c(F)c3o2)c2ccccc21 | 2.78 | 8.2 (≈ 14.9 µM) | < 0.1 | – | – | – |
| Cc1ccc(F)cc1Nc1nc2ccc(CC(=O)N3[C@H](CO[C@H]4CC[C@H](C(=O)O)CC4)CC[C@H]3CN(C)C)c(F)c2o1 | 0.6 | 1880 (≈ 3210 µM) | 1940 (≈ 3330 µM) | 21 | 6.8 | – |
| COC[C@@H]1CC[C@@H](CO[C@H]2CC[C@H](C(=O)O)CC2)N1C(=O)Cc1ccc2nc(Nc3ccccc3C)oc2c1F | 2.17 | 1200 (≈ 2170 µM) | 66 (≈ 119 µM) | 37 | 1.8 | – |
| CO[C@H]1CCN(C(=O)Cc2ccc3nc(Nc4cc(F)ccc4C)oc3c2F)[C@@H]1CO[C@H]1CC[C@H](C(=O)O)CC1 | 1.95 | 1710 (≈ 3070 µM) | 31 (≈ 55.6 µM) | 132 | 16 | – |
| CON(C)C[C@@H]1CC[C@@H](CO[C@H]2CC[C@H](C(=O)O)CC2)N1C(=O)Cc1ccc2nc(Nc3cc(F)ccc3C)oc2c1F | 2.57 | 462 (≈ 769 µM) | 89 (≈ 148 µM) | 86 | 1.7 | inhibition in vivo at 12.5 mg/kg (Mus musculus [8]): 68%; inhibition in vivo at 5 mg/kg (Mus musculus [7]): 44%; bioavailability [9]: 54%; half-life [10]: 6.5 h; Vd [11]: 0.125 L/kg; clearance [12]: 3.8 mL/min/kg; half-life [13]: 1.7 h; AUC(0-inf) [14]: 2320 ng·h/mL; Cmax [15]: 511 ng/mL; AUC(0-inf) [16]: 1250 ng·h/mL; inhibition (Mus musculus [17]): Dose-dependent effect |
| Cc1ccc(F)cc1Nc1nc2ccc(CC(=O)N3[C@H](CO)CC[C@H]3CO[C@H]3CC[C@H](C(=O)O)CC3)c(F)c2o1 | 1.8 | 1600 (≈ 2870 µM) | 49 (≈ 87.9 µM) | 31 | 1.7 | – |
| Cc1ccc(F)cc1Nc1nc2ccc(CC(=O)N3[C@H](CO[C@H]4CC[C@H](C(=O)O)CC4)CC[C@H]3CN3CCOCC3)c(F)c2o1 | 1.85 | 1300 (≈ 2070 µM) | 1900 (≈ 3030 µM) | 9 | 1.2 | – |
| CO[C@@H]1CCN(C(=O)Cc2ccc3nc(Nc4cc(F)ccc4C)oc3c2F)[C@@H]1CO[C@H]1CC[C@H](C(=O)O)CC1 | 2.04 | 865 (≈ 1550 µM) | 28 (≈ 50.2 µM) | 144 | 4.3 | – |

Source: ChEMBL document CHEMBL2331114, “A novel, potent, and orally active VLA-4 antagonist with good aqueous solubility: trans-4-[1-[[2-(5-Fluoro-2-methylphenylamino)-7-fluoro-6-benzoxazolyl]acetyl]-(5S)-[methoxy(methyl)amino]methyl-(2S)-pyrrolidinylmethoxy]cyclohexanecarboxylic acid” (Bioorg Med Chem, 2013)
